The source made the active and inactive calls. No cut-off for these calls is given here.
Legend:
[1] = target: T1, Sodium channel protein type 5 subunit alpha (Homo sapiens, UniProt Q14524); test: Inhibition of human Nav1.5 expressed in Xenopus laevis oocytes at closed state at 1 uM by two electrode voltage-clamp assay; format: cell-based; settings: oocyte
Summary of the method: (§1)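 TEVC on Nav channels expressed in Xenopus laevis oocytes. Each oocyte was injected with 50 nL cRNA at 1 ng/nL and recorded 1–4 days later at 18–22 °C. Bath (mM): NaCl 96, KCl 2, CaCl2 1.8, MgCl2 2, HEPES 5, pH 7.4. Electrodes held 3 M KCl at 0.8–1.5 MΩ. Compound tested at 1 μM. Mean ± SD, n ≥ 5.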

[2] = target: T1, Sodium channel protein type 5 subunit alpha; test: Inhibition of human Nav1.5 expressed in CHO cells under tonic pulse 1 by automated patch clamp electrophysiology analysis; format: cell-based
[3] = target: T1, Sodium channel protein type 5 subunit alpha; test: Inhibition of human Nav1.5 expressed in CHO cells by automated patch clamp electrophysiology analysis
[4] = target: T2, Sodium channel protein type 9 subunit alpha (Homo sapiens, UniProt Q15858); test: Inhibition of human Nav1.7 expressed in CHO cells under resting state by automated patch clamp electrophysiology analysis; format: cell-based
[5] = target: T2, Sodium channel protein type 9 subunit alpha; test: Inhibition of human Nav1.7 expressed in CHO cells under inactivated state by automated patch clamp electrophysiology analysis; format: cell-based
[6] = target: T1, Sodium channel protein type 5 subunit alpha; test: Inhibition of human Nav1.5 expressed in CHO cells under resting state by automated patch clamp electrophysiology analysis; format: cell-based
[7] = target: T1, Sodium channel protein type 5 subunit alpha; test: Inhibition of human Nav1.5 expressed in CHO cells under inactivated state by automated patch clamp electrophysiology analysis; format: cell-based
[8] = target: T3, Sodium channel protein type 3 subunit alpha (Homo sapiens, UniProt Q9NY46); test: Inhibition of human Nav1.3 expressed in CHO cells under resting state by automated patch clamp electrophysiology analysis; format: cell-based
[9] = target: T3, Sodium channel protein type 3 subunit alpha; test: Inhibition of human Nav1.3 expressed in CHO cells under inactivated state by automated patch clamp electrophysiology analysis; format: cell-based
[10] = target: Sodium channel protein type 1 subunit alpha (Homo sapiens) (UniProt P35498); test: Inhibition of human Nav1.1 expressed in Xenopus laevis oocytes at closed state at 1 uM by two electrode voltage-clamp assay; format: cell-based; settings: Oocyte; summary of the method: as §1
[11] = target: Sodium channel protein type 2 subunit alpha (Rattus norvegicus) (UniProt P04775); test: Inhibition of rat Nav1.2 expressed in Xenopus laevis oocytes at closed state at 1 uM by two electrode voltage-clamp assay; format: cell-based; settings: Oocyte; summary of the method: as §1
[12] = target: Sodium channel protein type 4 subunit alpha (Rattus norvegicus) (UniProt P15390); test: Inhibition of rat Nav1.4 expressed in Xenopus laevis oocytes at closed state at 1 uM by two electrode voltage-clamp assay; format: cell-based; settings: Oocyte; summary of the method: as §1
[13] = target: Sodium channel protein type 8 subunit alpha (Mus musculus) (UniProt Q9WTU3); test: Inhibition of mouse Nav1.6 expressed in Xenopus laevis oocytes at closed state at 1 uM by two electrode voltage-clamp assay; format: cell-based; settings: Oocyte; summary of the method: as §1
[14] = target: T2, Sodium channel protein type 9 subunit alpha; test: Inhibition of human Nav1.7 expressed in Xenopus laevis oocytes at closed state at 1 uM by two electrode voltage-clamp assay; format: cell-based; settings: Oocyte; summary of the method: as §1
[15] = target: Sodium channel protein type 10 subunit alpha (Homo sapiens) (UniProt Q9Y5Y9); test: Inhibition of human Nav1.8 expressed in Xenopus laevis oocytes at closed state at 1 uM by two electrode voltage-clamp assay; format: cell-based; settings: Oocyte; summary of the method: as §1
[16] = target: Sodium channel protein type 3 subunit alpha (Rattus norvegicus) (UniProt P08104); test: Inhibition of rat Nav1.3 expressed in Xenopus laevis oocytes at 1 uM under inactivated state by two electrode voltage-clamp assay relative to control; format: cell-based; settings: Oocyte; summary of the method: as §1

T1 sequence (Q14524 whole entry): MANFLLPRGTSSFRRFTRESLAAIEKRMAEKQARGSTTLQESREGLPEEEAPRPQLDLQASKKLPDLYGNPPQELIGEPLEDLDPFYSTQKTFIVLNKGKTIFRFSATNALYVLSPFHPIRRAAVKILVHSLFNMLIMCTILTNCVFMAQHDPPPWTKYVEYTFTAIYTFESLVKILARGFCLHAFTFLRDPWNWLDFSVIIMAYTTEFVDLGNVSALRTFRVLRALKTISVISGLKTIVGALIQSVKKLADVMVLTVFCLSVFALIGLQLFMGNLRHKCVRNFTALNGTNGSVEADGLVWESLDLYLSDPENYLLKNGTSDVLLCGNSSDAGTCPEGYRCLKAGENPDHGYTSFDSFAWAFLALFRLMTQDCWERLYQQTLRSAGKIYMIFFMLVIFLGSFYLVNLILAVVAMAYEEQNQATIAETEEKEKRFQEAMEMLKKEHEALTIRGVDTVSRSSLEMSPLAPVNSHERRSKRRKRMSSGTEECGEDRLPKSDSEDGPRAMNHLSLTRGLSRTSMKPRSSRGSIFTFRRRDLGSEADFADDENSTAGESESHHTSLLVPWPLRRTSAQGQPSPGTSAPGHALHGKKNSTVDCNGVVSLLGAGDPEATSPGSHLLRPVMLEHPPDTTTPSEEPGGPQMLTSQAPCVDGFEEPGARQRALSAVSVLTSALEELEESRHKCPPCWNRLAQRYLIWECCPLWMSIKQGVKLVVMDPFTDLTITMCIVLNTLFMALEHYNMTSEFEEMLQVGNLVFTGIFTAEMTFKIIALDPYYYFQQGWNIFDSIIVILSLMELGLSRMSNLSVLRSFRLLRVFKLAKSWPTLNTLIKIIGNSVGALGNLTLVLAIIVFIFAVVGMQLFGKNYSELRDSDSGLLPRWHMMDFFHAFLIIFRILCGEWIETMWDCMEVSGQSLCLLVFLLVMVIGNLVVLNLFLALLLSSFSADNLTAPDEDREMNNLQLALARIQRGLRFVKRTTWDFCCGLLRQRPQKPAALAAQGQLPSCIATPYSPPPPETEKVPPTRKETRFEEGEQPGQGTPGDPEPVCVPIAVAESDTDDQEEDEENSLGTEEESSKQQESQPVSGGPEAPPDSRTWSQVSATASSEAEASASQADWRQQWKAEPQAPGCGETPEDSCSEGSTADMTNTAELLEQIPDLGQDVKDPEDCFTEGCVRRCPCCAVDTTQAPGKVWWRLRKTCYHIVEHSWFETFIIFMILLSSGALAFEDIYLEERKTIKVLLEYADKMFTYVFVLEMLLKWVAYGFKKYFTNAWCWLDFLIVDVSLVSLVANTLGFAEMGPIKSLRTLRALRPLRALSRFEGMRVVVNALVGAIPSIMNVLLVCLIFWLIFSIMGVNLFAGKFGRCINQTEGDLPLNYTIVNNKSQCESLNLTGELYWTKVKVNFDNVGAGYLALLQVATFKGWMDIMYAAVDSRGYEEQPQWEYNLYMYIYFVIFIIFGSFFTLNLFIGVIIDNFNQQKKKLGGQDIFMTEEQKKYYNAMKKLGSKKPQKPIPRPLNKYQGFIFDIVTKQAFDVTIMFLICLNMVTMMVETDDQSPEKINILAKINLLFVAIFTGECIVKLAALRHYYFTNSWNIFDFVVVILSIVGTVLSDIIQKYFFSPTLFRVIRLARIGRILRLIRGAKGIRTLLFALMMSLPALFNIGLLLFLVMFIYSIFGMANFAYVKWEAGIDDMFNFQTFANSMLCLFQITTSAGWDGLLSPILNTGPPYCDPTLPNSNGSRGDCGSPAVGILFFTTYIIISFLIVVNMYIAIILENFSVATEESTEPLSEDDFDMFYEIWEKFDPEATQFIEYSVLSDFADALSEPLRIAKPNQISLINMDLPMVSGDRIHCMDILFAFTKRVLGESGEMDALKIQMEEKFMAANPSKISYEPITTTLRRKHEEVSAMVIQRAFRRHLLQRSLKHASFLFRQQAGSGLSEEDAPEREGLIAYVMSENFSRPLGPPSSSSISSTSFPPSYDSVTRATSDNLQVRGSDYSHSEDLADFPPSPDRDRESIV
Sequence of Sodium channel protein type 4 subunit alpha (Rattus norvegicus) (P15390 whole entry): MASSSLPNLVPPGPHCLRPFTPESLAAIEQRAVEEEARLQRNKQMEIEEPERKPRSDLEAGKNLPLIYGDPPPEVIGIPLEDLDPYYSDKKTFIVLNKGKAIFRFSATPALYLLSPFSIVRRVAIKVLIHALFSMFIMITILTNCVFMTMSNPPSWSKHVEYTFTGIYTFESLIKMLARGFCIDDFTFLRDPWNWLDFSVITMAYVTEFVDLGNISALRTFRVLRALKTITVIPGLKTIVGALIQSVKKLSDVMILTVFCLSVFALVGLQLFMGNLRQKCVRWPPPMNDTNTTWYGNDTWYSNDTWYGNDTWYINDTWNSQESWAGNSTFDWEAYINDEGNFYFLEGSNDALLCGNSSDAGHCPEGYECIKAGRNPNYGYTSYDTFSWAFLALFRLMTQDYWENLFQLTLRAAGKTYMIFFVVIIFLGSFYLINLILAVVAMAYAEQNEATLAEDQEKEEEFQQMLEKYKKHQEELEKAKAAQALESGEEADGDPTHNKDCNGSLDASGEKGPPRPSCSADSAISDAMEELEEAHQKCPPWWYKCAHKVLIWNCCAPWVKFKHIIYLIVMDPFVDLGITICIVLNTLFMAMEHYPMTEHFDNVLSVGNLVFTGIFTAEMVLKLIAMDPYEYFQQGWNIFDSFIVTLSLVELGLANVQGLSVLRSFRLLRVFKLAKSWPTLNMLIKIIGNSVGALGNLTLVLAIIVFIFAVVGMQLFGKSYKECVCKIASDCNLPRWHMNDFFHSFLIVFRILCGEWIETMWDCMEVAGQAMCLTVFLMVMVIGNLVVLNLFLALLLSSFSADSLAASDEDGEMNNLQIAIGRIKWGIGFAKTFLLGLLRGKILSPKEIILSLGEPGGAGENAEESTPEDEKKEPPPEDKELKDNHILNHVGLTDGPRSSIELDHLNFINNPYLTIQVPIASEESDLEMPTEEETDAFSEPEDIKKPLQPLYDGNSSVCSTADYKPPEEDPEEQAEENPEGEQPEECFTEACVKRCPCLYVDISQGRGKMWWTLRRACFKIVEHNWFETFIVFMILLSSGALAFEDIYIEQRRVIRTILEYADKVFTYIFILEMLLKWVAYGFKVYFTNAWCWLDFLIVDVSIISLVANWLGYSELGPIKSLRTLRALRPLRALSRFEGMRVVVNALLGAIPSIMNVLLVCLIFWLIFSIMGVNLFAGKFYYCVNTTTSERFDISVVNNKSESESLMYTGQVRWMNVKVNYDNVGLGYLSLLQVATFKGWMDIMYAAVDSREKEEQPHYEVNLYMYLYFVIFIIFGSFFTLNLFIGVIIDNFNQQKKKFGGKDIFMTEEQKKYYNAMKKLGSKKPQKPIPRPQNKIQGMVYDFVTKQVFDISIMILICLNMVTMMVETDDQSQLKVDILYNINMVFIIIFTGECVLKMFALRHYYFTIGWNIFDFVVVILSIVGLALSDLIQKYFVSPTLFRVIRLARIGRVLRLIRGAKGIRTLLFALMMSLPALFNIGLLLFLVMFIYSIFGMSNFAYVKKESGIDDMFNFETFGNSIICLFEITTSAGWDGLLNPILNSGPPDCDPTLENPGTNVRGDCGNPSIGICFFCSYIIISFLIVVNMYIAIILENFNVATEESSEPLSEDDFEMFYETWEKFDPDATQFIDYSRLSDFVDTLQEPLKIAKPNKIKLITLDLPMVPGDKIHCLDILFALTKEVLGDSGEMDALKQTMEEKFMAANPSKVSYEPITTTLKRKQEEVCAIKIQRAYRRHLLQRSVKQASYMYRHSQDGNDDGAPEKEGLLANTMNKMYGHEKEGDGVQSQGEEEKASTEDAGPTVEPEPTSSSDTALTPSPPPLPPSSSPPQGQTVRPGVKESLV

SMILES	inhibition (INH) [1]	IC50 [2] [µM]	IC50 [3] [µM]	IC50 [8] [µM]	IC50 [9] [µM]	also measured
CS(=O)(=O)NC(=O)c1ccc(NC(=O)c2cc(Br)c(Br)n2Cc2ccccc2)cc1	Not Active	–	–	–	–	–
O=C(Nc1ccc(S(=O)(=O)Nc2nccs2)cc1)c1cccn1Cc1ccccc1	Not Active	> 30	> 30	–	–	–
C[C@H](Oc1ccc(Cl)cc1)C(=O)Nc1ccc(C(=O)NS(C)(=O)=O)cc1	Not Active	–	–	–	–	–
O=C(Nc1ccc(S(=O)(=O)Nc2nccs2)cc1)c1cc(Br)c(Br)n1Cc1ccccc1	Not Active	> 30	> 30	–	–	IC50 [4]: > 30 µM; IC50 [5]: 7.1 µM; IC50 [6]: > 30 µM; IC50 [7]: 3.5 µM
Cc1nn(C)cc1/C=C(\C#N)C(=O)Nc1ccc(S(=O)(=O)Nc2nccs2)cc1	Not Active	> 30	> 30	26	3.8	inhibition [10]: inactive; inhibition [11]: inactive; inhibition [12]: inactive; inhibition [13]: inactive; inhibition [14]: inactive; inhibition [15]: inactive
O=C(Nc1ccc(S(=O)(=O)Nc2nccs2)cc1)C1Cc2cc(Cl)ccc2O1 (centres undefined)	Not Active	> 30	> 30	> 30	0.24	inhibition [10]: inactive; inhibition [11]: inactive; inhibition [16]: 21%; inhibition [12]: inactive; inhibition [13]: inactive; inhibition [14]: inactive; inhibition [15]: inactive
CC(=O)NS(=O)(=O)c1ccc(NC(=O)[C@@H]2C[C@H]2c2ccccc2)cc1	Not Active	> 30	> 30	–	–	–
O=C(Nc1ccc(S(=O)(=O)Nc2nccs2)cc1)[C@@H]1C[C@H]1c1ccccc1	–	–	–	–	–	IC50 ([8]; cho): 18 µM; IC50 ([9]; cho): 0.056 µM
CC(=O)NS(=O)(=O)c1ccc(NC(=O)CC(C)c2ccccc2)cc1 (centres undefined)	–	–	–	> 30	21	–
CC(=O)NS(=O)(=O)c1ccc(NC(=O)c2cccn2Cc2ccc(Cl)cc2)cc1	Not Active	–	–	–	–	–
O=C(Nc1cccc(S(=O)(=O)Nc2nccs2)c1)c1cccn1Cc1ccc(Cl)cc1	Not Active	> 30	> 30	–	–	–
CN(C)CCC=C1c2ccccc2CCc2ccccc21 [AMITRIPTYLINE]	–	11	6.9	–	–	IC50 [4]: 10 µM; IC50 [5]: 2.3 µM; IC50 [6]: 20 µM; IC50 [7]: 1.2 µM
CN(C)S(=O)(=O)NC(=O)c1ccc(NC(=O)c2cccn2Cc2ccc(Cl)cc2)cc1	Not Active	–	–	–	–	–
CS(=O)(=O)NC(=O)c1ccc(NC(=O)[C@@H]2C[C@H]2c2ccccc2)cc1	Not Active	–	–	> 30	> 30	inhibition [10]: inactive; inhibition [11]: inactive; inhibition [12]: inactive; inhibition [13]: inactive; inhibition [14]: inactive; inhibition [15]: inactive
C[C@@H](Oc1ccc(Cl)cc1)C(=O)Nc1ccc(C(=O)NS(=O)(=O)N(C)C)cc1	Not Active	–	–	–	–	–
CC1CCCCN1C(=O)c1ccc(NS(=O)(=O)c2ccc3[nH]c(=O)[nH]c3c2)cc1 (centres undefined)	–	–	–	> 30	> 30	–
CN(C)S(=O)(=O)NC(=O)c1ccc(NC(=O)c2cc3ccccc3o2)cc1	Not Active	–	–	–	–	–
O=C(Nc1cccc(S(=O)(=O)Nc2nccs2)c1)c1cccn1Cc1ccccc1	Not Active	> 30	> 30	–	–	–
NC1=N[C@H](O)[C@H]2[C@H]3O[C@]4(O)O[C@@H]([C@@H](O)[C@@]2(N1)[C@@H]4O)[C@]3(O)CO [TETRODOTOXIN]	–	–	–	0.004	0.001	–
CC(NS(=O)(=O)c1ccc(C2=CC(c3ccc(Cl)cc3)n3nnnc3N2)cc1)C(=O)O (centres undefined)	–	–	–	> 30	> 30	–

SMILES	inhibition (INH) [1]	IC50 [2] [µM]	IC50 [3] [µM]	IC50 [8] [µM]	IC50 [9] [µM]	also measured
CC(Oc1ccc(Cl)cc1)C(=O)Nc1ccc(S(=O)(=O)Nc2nccs2)cc1 (centres undefined)	Not Active	> 30	> 30	> 30	0.32	inhibition [10]: inactive; inhibition [11]: inactive; inhibition [16]: 21%; inhibition [12]: inactive; inhibition [13]: inactive; inhibition [14]: inactive; inhibition [15]: inactive
CN(C)S(=O)(=O)NC(=O)c1ccc(NC(=O)[C@@H]2C[C@H]2c2ccccc2)cc1	Not Active	–	–	–	–	–
C[C@@H](Oc1ccc(Cl)cc1)C(=O)Nc1ccc(C(=O)NS(C)(=O)=O)cc1	Not Active	–	–	–	–	–
CS(=O)(=O)NC(=O)c1ccc(OC[C@@H]2C[C@H]2c2ccccc2)cc1	Not Active	> 30	> 30	–	–	–
CC(=O)NS(=O)(=O)c1ccc(NC(=O)c2cc(Br)c(Br)n2-c2ccccc2)cc1	–	–	–	> 30	19	–
CS(=O)(=O)NC(=O)c1cccc(OC[C@@H]2C[C@H]2c2ccccc2)c1	Not Active	> 30	> 30	> 30	> 30	inhibition [10]: inactive; inhibition [11]: inactive; inhibition [12]: inactive; inhibition [13]: inactive; inhibition [14]: inactive; inhibition [15]: inactive
O=C(Nc1ccc(S(=O)(=O)Nc2nccs2)cc1)c1cccn1Cc1ccc(Cl)cc1	Not Active	> 30	> 30	–	–	IC50 [4]: > 30 µM; IC50 [5]: 8.4 µM; IC50 [6]: > 30 µM; IC50 [7]: 3.7 µM
CC(=O)NS(=O)(=O)c1ccc(NC(=O)c2cccn2Cc2ccccc2)cc1	–	–	–	> 30	23	–
CC1CCCC(C)N1S(=O)(=O)c1ccc(NS(=O)(=O)c2ccc3c(c2)CC(=O)N3C)cc1 (centres undefined)	–	–	–	> 30	28	–
CS(=O)(=O)NC(=O)c1ccc(NC(=O)c2cc(Br)c(Br)n2-c2ccccc2)cc1	Not Active	–	–	–	–	–
CC(=O)NS(=O)(=O)c1ccc(NC(=O)c2cc(Br)c(Br)n2Cc2ccccc2)cc1	Not Active	–	–	–	–	–
O=C(Nc1cccc(S(=O)(=O)Nc2nccs2)c1)[C@@H]1C[C@H]1c1ccccc1	Not Active	> 30	> 30	–	–	–
CS(=O)(=O)NC(=O)c1ccc(NC(=O)C2CC2c2ccc(F)c(F)c2)cc1 (racemic)	Not Active	–	–	> 30	> 30	inhibition [10]: inactive; inhibition [11]: inactive; inhibition [12]: inactive; inhibition [13]: inactive; inhibition [14]: inactive; inhibition [15]: inactive
O=C(Nc1ccc(S(=O)(=O)Nc2nccs2)cc1)c1cccn1-c1ccccc1	Not Active	> 30	> 30	–	–	–
CS(=O)(=O)NC(=O)c1ccc(NC(=O)c2cccn2Cc2ccc(Cl)cc2)cc1	Not Active	–	–	> 30	> 30	inhibition [10]: inactive; inhibition [11]: inactive; inhibition [12]: inactive; inhibition [13]: inactive; inhibition [14]: inactive; inhibition [15]: inactive
CC(CCc1ccc(O)cc1)NC(=O)Nc1ccc(S(=O)(=O)N2CCCC2)cc1 (centres undefined)	–	–	–	> 30	20	–
O=C(Nc1cccc(S(=O)(=O)Nc2nccs2)c1)c1cc(Br)c(Br)n1Cc1ccccc1	Not Active	> 30	> 30	–	–	–
O=C(Nc1nccs1)c1ccc(NC(=O)[C@@H]2C[C@H]2c2ccccc2)cc1	–	> 30	> 30	–	–	IC50 [4]: > 30 µM; IC50 [5]: > 30 µM; IC50 [6]: > 30 µM; IC50 [7]: > 30 µM
Cc1nc(-c2c(Cl)cccc2Cl)sc1C(=O)N[C@@H](Cc1ccccc1)C(=O)O	Not Active	–	–	–	–	–
O=C(Nc1ccc(S(=O)(=O)Nc2nccs2)cc1)c1cc(Br)c(Br)n1-c1ccccc1	Not Active	> 30	> 30	–	–	IC50 [4]: > 30 µM; IC50 [5]: 9.3 µM; IC50 [6]: > 30 µM; IC50 [7]: 3.4 µM
